Experimental findings from PubChem BioAssay are described below.

Experiment [1] is described as follows: RPL19A-GFP modulators, yeast TOR pathway, confirmation, cell-based, S. cerevisiae, flow cytometry, cherry picks, mother/daughter gates (AID 2270;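 active means GFP response below 50% of the DMSO control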). The note with it: S. cerevisiae RPL19A-GFP strain, 3 h, at 10 µM, stronger effect = lower value, 100 = same GFP as DMSO wells.
Experiment [2] can be described thus: LAP4-GFP expression modulators in yeast, confirmation, cell-based, cherry picks, flow cytometry, mother/daughter gates (AID 2271;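 active means GFP response above 150% of the DMSO control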;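 further: ratio of sample to DMSO plate mean so 100% equals DMSO level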). The note with it: S. cerevisiae LAP4-GFP strain, 3 h, at 10 µM, stronger effect = higher value, 100 means same as DMSO control. In outline:
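Test system: GFP-fusion yeast strain / Amount: 0.2 OD600 cells / Buffer or medium: SC medium / Dosing: 10 µM single dose / Incubation: compound exposure 3 h at 30 °C, end-over-end rotation / Detection: HT flow cytometry, GFP fluorescence channel / Evaluation: median GFP fluorescence as percent of plate-mean DMSO wells / Control set: DMSO-only negative wells, rapamycin 400 ng/mL positive wells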
On the technique in general: In flow cytometry, cells or beads pass a laser one at a time.

A short description of experiment [3]: modulators of MEP2-GFP levels in yeast, confirmation, S. cerevisiae, flow cytometry GFP, cherry picks (AID 2272;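 active means GFP response above 150% of the DMSO control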;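 further: ratio of well signal to plate DMSO mean so 100% equals DMSO level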). The note with it: S. cerevisiae MEP2-GFP strain, 3 h, at 10 µM, stronger effect = higher value.
A short description of experiment [4]: AGP1-GFP expression modulators, hit retest, confirmation, cell-based, flow cytometry, S. cerevisiae, cherry picks (AID 2273).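 Further: median GFP channel fluorescence over the whole cell population gate.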 The note with it: S. cerevisiae AGP1-GFP strain, 3 h, at 10 µM.
Experiment [5] can be described thus: modulators of CIT2-GFP expression in yeast, confirmation, S. cerevisiae, GFP fusion, cherry picks, mother/daughter gates (AID 2274). The note with it: S. cerevisiae CIT2-GFP strain, flow cytometry, 3 h, at 10 µM, stronger effect = higher value.
Where [6] appears, read: measured here: daughter cell gate.
Setting [7] is: measured here: mother cell gate.
The mark [8] stands for this setting: measured here: daughter cell gate response.
The mark [9] stands for this setting: measured here: mother cell gate response.

SMILES strings stand for the structures. Activity calls are given as the source filed them.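 How the source made its calls, unless noted: active means GFP response above 150% of the DMSO level; inconclusive means fewer than 70 events counted for a yeast strain; inactive means the rest.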

For the compound `CCCCOc1cccc(/C=C(\C#N)C(=O)NC2CC2)c1`, the GFP response vs DMSO in experiment [1] was 93.5% (inactive); in experiment [1] (setting [6]), 92.1%; in experiment [1] (setting [7]) it was 92.5%; in experiment [3] it was 113% (inactive). Moreover, the GFP response relative to DMSO was 117% (inactive) in experiment [2], 114% in experiment [2] (setting [8]) and 116% in experiment [2] (setting [9]). Also, the GFP response, % of DMSO in experiment [4] was 92.7% (inactive); in experiment [5] it was 99.7% (inactive); in experiment [5] (setting [6]), 99.1%; in experiment [5] (setting [7]), 96.1%.

In the case of `CNc1nc(-c2ccccc2)cc(C(F)(F)F)c1C#N`, the GFP response vs DMSO in experiment [1] is 97.4% (inactive); in experiment [1] (setting [6]), 95.3%; in experiment [1] (setting [7]) it was 92.9%; in experiment [3], 104% (inactive). In addition, the GFP response relative to DMSO in experiment [2] was 96.2% (inactive); in experiment [2] (setting [8]) it was 95.6%; in experiment [2] (setting [9]), 93.1%. Besides, the GFP response, % of DMSO in experiment [4] was 102% (inactive); in experiment [5] it was 102% (inactive); in experiment [5] (setting [6]), 99.7%; in experiment [5] (setting [7]), 98.7%.

Take `CC(C)(C)C(=O)NCC12C=CC(O1)C1C(=O)N(c3ccccc3)C(=O)C12` (centres undefined): the GFP response vs DMSO was 94% (inactive) in experiment [1], 96.1% in experiment [1] (setting [6]), 92.9% in experiment [1] (setting [7]) and 110% (inactive) in experiment [3]. Moreover, the values for the GFP response relative to DMSO in experiment [2], in experiment [2] (setting [8]) and in experiment [2] (setting [9]) were 108% (inactive), 108% and 111%, respectively. Also, the GFP response, % of DMSO in experiment [4] was 104% (inactive); in experiment [5], 106% (inactive); in experiment [5] (setting [6]), 105%; in experiment [5] (setting [7]), 105%.

With `O=C(O)c1ccccc1C(=O)N1CCN(c2ccccc2)CC1`, the GFP response vs DMSO in experiment [1] is 99.2% (inactive); in experiment [1] (setting [6]) it was 99.9%; in experiment [1] (setting [7]), 99.7%; in experiment [3], 98.3% (inactive). For the same compound, the results for the GFP response relative to DMSO in experiment [2], in experiment [2] (setting [8]) and in experiment [2] (setting [9]) were 96.7% (inactive), 96% and 96.1%, respectively. For the same compound, the GFP response, % of DMSO in experiment [4] is 101% (inactive); in experiment [5], 103% (inactive); in experiment [5] (setting [6]), 105%; in experiment [5] (setting [7]), 102%.

Regarding `CC1CCN(S(=O)(=O)c2cccc(C(=O)Nc3nccs3)c2)CC1`, the GFP response vs DMSO in experiment [1] was 101% (inactive); in experiment [1] (setting [6]) it was 101%; in experiment [1] (setting [7]) it was 101%; in experiment [3], 100% (inactive). Besides, the GFP response relative to DMSO in experiment [2] is 92.6% (inactive); in experiment [2] (setting [8]), 95.6%; in experiment [2] (setting [9]) it was 93.1%. Besides, the GFP response, % of DMSO in experiment [4] is 95.4% (inactive); in experiment [5], 107% (inactive); in experiment [5] (setting [6]) it was 105%; in experiment [5] (setting [7]), 105%.

For `O=C(O)Cc1ccc2ccc3ccccc3c2c1`, the GFP response vs DMSO is 96.8% (inactive) in experiment [1], 92.8% in experiment [1] (setting [6]), 97.8% in experiment [1] (setting [7]) and 102% (inactive) in experiment [3]. Moreover, the GFP response relative to DMSO was 106% (inactive) in experiment [2], 105% in experiment [2] (setting [8]) and 105% in experiment [2] (setting [9]). In addition, the GFP response, % of DMSO in experiment [4] is 96.1% (inactive); in experiment [5] it was 104% (inactive); in experiment [5] (setting [6]), 99.7%; in experiment [5] (setting [7]), 104%.

In the case of `COC(=O)c1cccc(-n2c(CCC(=O)O)ccc2-c2cccs2)c1`, the GFP response vs DMSO is 99.2% (inactive) in experiment [1], 98.9% in experiment [1] (setting [6]), 100% in experiment [1] (setting [7]) and 98.8% (inactive) in experiment [3]. Besides, the GFP response relative to DMSO in experiment [2] was 104% (inactive); in experiment [2] (setting [8]), 103%; in experiment [2] (setting [9]), 103%. Moreover, the GFP response, % of DMSO was 103% (inactive) in experiment [4], 97.2% (inactive) in experiment [5], 96.8% in experiment [5] (setting [6]) and 97.7% in experiment [5] (setting [7]).

Regarding `COCCN(CCOC)S(=O)(=O)c1ccc(C(=O)Nc2nnc(C)o2)cc1`, the GFP response vs DMSO in experiment [1] is 100% (inactive); in experiment [1] (setting [6]), 100%; in experiment [1] (setting [7]), 101%; in experiment [3] it was 99% (inactive). For the same compound, the GFP response relative to DMSO in experiment [2] was 99.5% (inactive); in experiment [2] (setting [8]) it was 97.5%; in experiment [2] (setting [9]), 98.4%. For the same compound, the GFP response, % of DMSO was 100% (inactive) in experiment [4], 102% (inactive) in experiment [5], 103% in experiment [5] (setting [6]) and 101% in experiment [5] (setting [7]).

With `O=[N+]([O-])c1ccc(N2CCN(CCO)CC2)cc1Sc1ccccn1`, the GFP response vs DMSO is 97.8% (inactive) in experiment [1], 99.5% in experiment [1] (setting [6]), 98% in experiment [1] (setting [7]) and 99.3% (inactive) in experiment [3]. The GFP response relative to DMSO in experiment [2] was 94.1% (inactive); in experiment [2] (setting [8]) it was 96%; in experiment [2] (setting [9]) it was 95.4%. Further, the GFP response, % of DMSO was 96.1% (inactive) in experiment [4], 101% (inactive) in experiment [5], 101% in experiment [5] (setting [6]) and 102% in experiment [5] (setting [7]).

On to `CCOc1c(Br)ccc2c1sc1nc[nH]c(=O)c12`, for which the GFP response vs DMSO in experiment [1] is 101% (inactive); in experiment [1] (setting [6]), 99.8%; in experiment [1] (setting [7]), 100%; in experiment [3], 103% (inactive). Further, the figures for the GFP response relative to DMSO in experiment [2], in experiment [2] (setting [8]) and in experiment [2] (setting [9]) were 105% (inactive), 99% and 108%, respectively. Also, the GFP response, % of DMSO in experiment [4] is 99.1% (inactive); in experiment [5], 100% (inactive); in experiment [5] (setting [6]), 97.6%; in experiment [5] (setting [7]) it was 100%.

`O=[N+]([O-])c1cc(CN2CCN(c3cccc(C(F)(F)F)c3)CC2)c2cccnc2c1O`: the GFP response vs DMSO in experiment [1] was 112% (inactive); in experiment [1] (setting [6]), 96.4%; in experiment [1] (setting [7]), 104%; in experiment [3], 145% (inactive). Also, the GFP response relative to DMSO in experiment [2] is 234% (active); in experiment [2] (setting [8]) it was 229%; in experiment [2] (setting [9]), 216%. The GFP response, % of DMSO is 116% (inactive) in experiment [4], 138% (inactive) in experiment [5], 117% in experiment [5] (setting [6]) and 131% in experiment [5] (setting [7]).

As to `Cc1nc2ccc(Br)cn2c1C(=O)N/N=C\c1ccccc1Cl`, the GFP response vs DMSO is 95.4% (inactive) in experiment [1], 95.6% in experiment [1] (setting [6]), 96.6% in experiment [1] (setting [7]) and 96.2% (inactive) in experiment [3]. The GFP response relative to DMSO is 94.1% (inactive) in experiment [2], 94.4% in experiment [2] (setting [8]) and 96.1% in experiment [2] (setting [9]). Also, the GFP response, % of DMSO in experiment [4] was 98% (inactive); in experiment [5], 99.7% (inactive); in experiment [5] (setting [6]), 99.1%; in experiment [5] (setting [7]) it was 99.7%.

Turning to `CC1CCc2c(C(=O)NCc3cccnc3)csc2C1` (centres undefined), the GFP response vs DMSO is 94.2% (inactive) in experiment [1], 94.2% in experiment [1] (setting [6]), 92.7% in experiment [1] (setting [7]) and 94.7% (inactive) in experiment [3]. Further, the GFP response relative to DMSO is 111% (inactive) in experiment [2], 109% in experiment [2] (setting [8]) and 113% in experiment [2] (setting [9]). Further, the GFP response, % of DMSO in experiment [4] is 95.9% (inactive); in experiment [5] it was 87.2% (inactive); in experiment [5] (setting [6]), 84.8%; in experiment [5] (setting [7]), 88.2%.

For the compound `Cc1ccccc1N1C(=O)c2cccc3c(N(C)CCO)ccc(c23)C1=O`, the GFP response vs DMSO in experiment [1] is 99.5% (inactive); in experiment [1] (setting [6]), 99.8%; in experiment [1] (setting [7]) it was 100%; in experiment [3] it was 104% (inactive). For the same compound, the figures for the GFP response relative to DMSO in experiment [2], in experiment [2] (setting [8]) and in experiment [2] (setting [9]) were 100% (inactive), 99.3% and 98.5%, respectively. Moreover, the GFP response, % of DMSO was 103% (inactive) in experiment [4], 101% (inactive) in experiment [5], 102% in experiment [5] (setting [6]) and 100% in experiment [5] (setting [7]).
